Converted amounts (≈) assume the structure as drawn. “And” between values parts separate entries of the source, which are not always exact repeats. Equal entries are not always repeated.
Key:
Gallus gallus [1] = species on record: Gallus gallus; test: Compound is evaluated for the effect on lipid metabolism in 6-week-old male chickens at a concentration of 20 ppm in the diet and measured for HDL cholesterol (dose 15 p.p.m.); assay type: functional
Gallus gallus [2] = species on record: Gallus gallus; test: Compound is evaluated for the effect on lipid metabolism in 6-week-old male chickens at a concentration of 20 ppm in the diet and measured for HDL cholesterol (dose 30 p.p.m.); assay type: functional
Gallus gallus [3] = species on record: Gallus gallus; test: Compound is evaluated for the effect on lipid metabolism in 6-week-old male chickens at a concentration of 20 ppm in the diet and measured for HDL cholesterol dose 45 p.p.m.); assay type: functional
Gallus gallus [4] = species on record: Gallus gallus; test: picomoles of mevalonic acid synthesized per minute per mg of microsomal protein (dose 15 p.p.m.); assay type: functional, organism-based
Gallus gallus [5] = species on record: Gallus gallus; test: picomoles of mevalonic acid synthesized per minute per mg of microsomal protein(dose 30 p.p.m.); assay type: functional, organism-based
Gallus gallus [6] = species on record: Gallus gallus; test: picomoles of mevalonic acid synthesized per minute per mg of microsomal […] 45 p.p.m.); assay type: functional, organism-based
Gallus gallus [7] = species on record: Gallus gallus; test: Compound is evaluated for the effect on lipid metabolism in 6-week-old male chickens at a concentration of 20 ppm in the diet and measured for LDL cholesterol (dose 15 p.p.m.); assay type: functional
How it was run: (§1)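 Male chicks were raised 2 weeks on a corn-soybean control diet, then fed 4 weeks on control diet or the same diet with compound added. All birds were fasted 36 h and refed 48 h before sacrifice. Serum cholesterol is given as mg/100 mL.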

Gallus gallus [8] = species on record: Gallus gallus; test: Compound is evaluated for the effect on lipid metabolism in 6-week-old male chickens at a concentration of 20 ppm in the diet and measured for LDL cholesterol (dose 30 p.p.m.); assay type: functional; how it was run: as §1
Gallus gallus [9] = species on record: Gallus gallus; test: Compound is evaluated for the effect on lipid metabolism in 6-week-old male chickens at a concentration of 20 ppm in the diet and measured for LDL cholesterol dose 45 p.p.m.); assay type: functional; how it was run: as §1
Gallus gallus [10] = species on record: Gallus gallus; test: Compound is evaluated for the effect on lipid metabolism in 6-week-old male chickens at a concentration of 20 ppm in the diet and measured for total cholesterol (dose 15 p.p.m.); assay type: functional
Gallus gallus [11] = species on record: Gallus gallus; test: Compound is evaluated for the effect on lipid metabolism in 6-week-old male chickens at a concentration of 20 ppm in the diet and measured for total cholesterol (dose 30 p.p.m.); assay type: functional
Gallus gallus [12] = species on record: Gallus gallus; test: Compound is evaluated for the effect on lipid metabolism in 6-week-old male chickens at a concentration of 20 ppm in the diet and measured for total cholesterol (dose 45 p.p.m.); assay type: functional
HepG2 [13] = test: Compound evaluated for Percent inhibition of cholesterol synthesis from HMG-CoA Reductase in HepG2 cell; assay type: functional, Homo sapiens
HepG2 [14] = test: Compound evaluated for Percent inhibition of cholesterol synthesis from [14C]acetate in HepG2 cell; assay type: functional, Homo sapiens
HepG2 [15] = test: Compound is evaluated for the inhibition of cholesterol synthesis in HepG2 cells for an incubation time of 2 (h); assay type: functional, cell-based; settings: Homo sapiens
How it was run: (§2)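 HepG2 cells were grown in RPMI-1640 with 10% FBS. At about 70% confluence they were switched to 7% lipid-depleted serum for 16 h. Compound in DMSO (0.5% v/v final) was added for the stated time. A [2-14C]acetate pulse over the final 60 min measured incorporation into digitonin-precipitable sterols. IC50 came from linear regression of at least four concentrations, each in duplicate.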

HepG2 [16] = test: Compound is evaluated for the inhibition of cholesterol synthesis in HepG2 cells for an incubation time of 4 (h); assay type: functional, cell-based; settings: Homo sapiens; how it was run: as §2
HepG2 [17] = test: Compound is evaluated for the inhibition of cholesterol synthesis in HepG2 cells for an incubation time of 6 (h); assay type: functional, cell-based; settings: Homo sapiens; how it was run: as §2
HepG2 [18] = test: Compound evaluated for percent inhibition of cholesterol synthesis from HMG-CoA Reductase in HepG2 cell; assay type: functional, Homo sapiens
HepG2 [19] = test: Compound evaluated for percent inhibition of cholesterol synthesis from [14C]acetate in HepG2 cell; assay type: functional, Homo sapiens; parameters: concentration or dose not given beside the values
HepG2 [20] = test: Compound is evaluated for relative potency versus gamma-tocotrienol at 2 (h) time point in HepG2 cells; assay type: functional, Homo sapiens
HepG2 [21] = test: Compound is evaluated for relative potency versus gamma-tocotrienol at 4 (h) time point in HepG2 cells; assay type: functional, Homo sapiens
HepG2 [22] = test: Compound is evaluated for relative potency versus gamma-tocotrienol at 6 (h) time point in HepG2 cells; assay type: functional, Homo sapiens
Rattus norvegicus [23] = species on record: Rattus norvegicus; test: Compound is evaluated for the inhibition of cholesterol biosynthesis in rat hepatocytes at a concentration of 210 (micro g/mL); assay type: functional, Hepatocyte
Rattus norvegicus [24] = species on record: Rattus norvegicus; test: Compound is evaluated for the inhibition of cholesterol biosynthesis in rat hepatocytes at a concentration of 41 (micro g/mL); assay type: functional, Hepatocyte
Gallus gallus [25] = species on record: Gallus gallus; test: Compound is evaluated for the effect on lipid metabolism in 6-week-old male chickens at a concentration of 20 ppm in the diet and measured for HDL cholesterol; assay type: functional
Gallus gallus [26] = species on record: Gallus gallus; test: picomoles of mevalonic acid synthesized per minute per mg of microsomal protein; assay type: functional, organism-based
Gallus gallus [27] = species on record: Gallus gallus; test: Compound is evaluated for the effect on lipid metabolism in 6-week-old male chickens at a concentration of 20 ppm in the diet and measured for LDL cholesterol; assay type: functional; how it was run: as §1
Gallus gallus [28] = species on record: Gallus gallus; test: Compound is evaluated for the effect on lipid metabolism in 6-week-old male chickens at a concentration of 20 ppm in the diet and measured for total cholesterol; assay type: functional
Rattus norvegicus [29] = species on record: Rattus norvegicus; test: Percent inhibition at 250 ug/mL of binary mixtures of compound and alpha-tocotrienol on cholesterol synthesis in rat hepatocytes; assay type: functional, Hepatocyte
Rattus norvegicus [30] = species on record: Rattus norvegicus; test: Percent inhibition at 250 ug/mL of binary mixtures of compound and delta-tocotrienol on cholesterol synthesis in rat hepatocytes; assay type: functional, Hepatocyte
Rattus norvegicus [31] = species on record: Rattus norvegicus; test: Percent inhibition at 250 ug/mL of binary mixtures of compound and gamma-tocotrienol on cholesterol synthesis in rat hepatocytes; assay type: functional, Hepatocyte
Rattus norvegicus [32] = species on record: Rattus norvegicus; test: Percent inhibition of cholesterol biosynthesis in rat hepatocytes at a concentration of 210 (micro g/mL); assay type: functional, Hepatocyte
Rattus norvegicus [33] = species on record: Rattus norvegicus; test: Compound is evaluated for the inhibition of cholesterol biosynthesis in isolated rat hepatocytes at the concentration 250 (ug/mL); assay type: functional, Hepatocyte
Rattus norvegicus [34] = species on record: Rattus norvegicus; test: Compound is evaluated for the inhibition of cholesterol biosynthesis in isolated rat hepatocytes at the concentration 500 ug/mL; assay type: functional, Hepatocyte
Rattus norvegicus [35] = species on record: Rattus norvegicus; test: Inhibitory concentration required to inhibit cholesterol synthesis in isolated rat Hepatocytes; no inhibition; assay type: functional; settings: hepatocyte
Rattus norvegicus [36] = species on record: Rattus norvegicus; test: Inhibitory concentration required to inhibit cholesterol synthesis in isolated rat Hepatocytes; assay type: functional, Hepatocyte
Rattus norvegicus [37] = species on record: Rattus norvegicus; test: Compound is evaluated for the inhibition of cholesterol biosynthesis in isolated rat hepatocytes at the concentration 125 (ug/mL); assay type: functional, Hepatocyte
Rattus norvegicus [38] = species on record: Rattus norvegicus; test: Compound is evaluated for the inhibition of cholesterol biosynthesis in isolated rat hepatocytes at the concentration 500 (ug/mL); assay type: functional, Hepatocyte
Gallus gallus [39] = species on record: Gallus gallus; test: Compound is evaluated for the effect on lipid metabolism in 6-week-old male chickens at a concentration of 20 ppm in the diet and measured for HDL cholesterol (dose 45 p.p.m.); assay type: functional
Gallus gallus [40] = species on record: Gallus gallus; test: picomoles of mevalonic acid synthesized per minute per mg of microsomal protein(dose 45 p.p.m.); assay type: functional, organism-based
Gallus gallus [41] = species on record: Gallus gallus; test: Compound is evaluated for the effect on lipid metabolism in 6-week-old male chickens at a concentration of 20 ppm in the diet and measured for LDL cholesterol (dose 45 p.p.m.); assay type: functional; how it was run: as §1
[42] = Rattus norvegicus, Hepatocyte, read-out: IC50

Row | SMILES | HDL cholesterol (Gallus gallus [1]) [mg 100ml-1] | HDL cholesterol (Gallus gallus [2]) [mg 100ml-1] | HMGR activity (Gallus gallus [4]) | HMGR activity (Gallus gallus [5]) | LDL cholesterol (Gallus gallus [7]) [mg 100ml-1] | LDL cholesterol (Gallus gallus [8]) [mg 100ml-1] | Total cholesterol (Gallus gallus [10]) [mg 100ml-1] | Total cholesterol (Gallus gallus [11]) [mg 100ml-1] | Total cholesterol (Gallus gallus [12]) [mg 100ml-1] | Inhibition (HepG2 [13]) [%] | Inhibition (HepG2 [14]) [%] | HDL cholesterol (Gallus gallus [25]) [mg 100ml-1] | HMGR activity (Gallus gallus [26]) | LDL cholesterol (Gallus gallus [27]) [mg 100ml-1] | Total cholesterol (Gallus gallus [28]) [mg 100ml-1] | Inhibition (Rattus norvegicus [33]) | Inhibition (Rattus norvegicus [34]) | IC50 (Rattus norvegicus [36]; [42]) [µg/mL] | IC50 (Rattus norvegicus [36]; hepatocyte) [µg/mL] | Inhibition (Rattus norvegicus [37]) [%] | further results
1 | CC(C)=CCC/C(C)=C/CC/C(C)=C/CCC1(C)CCc2cc(O)c(C)c(C)c2O1 (racemic) | 97 | 97 | 603 | 561 | 44 | 39 | 143 | 138 | 132 | 62 | 71 | – | – | – | – | – | – | – | – | – | HDL cholesterol (Gallus gallus [3]): 96 mg 100ml-1; HMGR activity (Gallus gallus [6]): 551; LDL cholesterol (Gallus gallus [9]): 32 mg 100ml-1; IC50 (HepG2 [15]): 5.9 µM; IC50 (HepG2 [16]): 2.8 µM; IC50 (HepG2 [17]): 3 µM
2 | CC(C)=CCC/C(C)=C/CC/C(C)=C/CCC1(C)CCc2c(C)c(O)c(C)c(C)c2O1 (racemic) | – | – | – | – | – | – | – | – | – | – | – | – | – | – | – | – | – | – | – | – | Inhibition (HepG2 [18]): 19%; Inhibition (HepG2 [19]): 21%; IC50 (HepG2 [15]): 380 µM; IC50 (HepG2 [16]): 94 µM; Relative potency (HepG2 [20]): 0.016; Relative potency (HepG2 [21]): 0.03; Relative potency (HepG2 [22]): 0.027; Inhibition (Rattus norvegicus [23]): 17%; Inhibition (Rattus norvegicus [24]): 4%; IC50 (HepG2 [17]): 110 µM
3 | Cc1c(C)c2c(c(C)c1O)CC[C@@](C)(CCC[C@H](C)CCC[C@H](C)CCCC(C)C)O2 [ALPHA-TOCOPHEROL] | – | – | – | – | – | – | – | – | – | – | – | 113 | 1300 | 72 | 190 | 0% | 2% and 0% | – | – | – | Inhibition (Rattus norvegicus [29]): 3%; Inhibition (Rattus norvegicus [30]): 49%; Inhibition (Rattus norvegicus [31]): 42%; Inhibition (Rattus norvegicus [32]): 0%; IC50 (Rattus norvegicus [35]): Not Active
4 | CC(C)=CCC/C(C)=C/CC/C(C)=C/CC[C@]1(C)CCc2c(C)c(O)c(C)c(C)c2O1 [ALPHA-TOCOTRIENOL] | – | – | – | – | – | – | – | – | – | 15 | 32 | 102 | 670 | 55 | 155 | 8% and 20% | 12% and 33% | > 1000 | 1300 (≈ 3060 µM) | 8 | Inhibition (Rattus norvegicus [30]): 53%; Inhibition (Rattus norvegicus [31]): 49%
5 | CC(C)=CCC/C(C)=C/CC/C(C)=C/CC[C@]1(C)CCc2cc(O)cc(C)c2O1 [DELTA-TOCOTRIENOL] | – | – | – | – | – | – | – | – | – | 65 | 77 | 99 | 550 | 41 | 141 | 49% and 33% | – | 260 (≈ 656 µM) | 340 (≈ 857 µM) | 26 | Inhibition (Rattus norvegicus [38]): 62% and 63%
6 | CC(C)=CCC/C(C)=C/CC/C(C)=C/CC[C@]1(C)CCc2cc(O)c(C)c(C)c2O1 [GAMMA-TOCOTRIENOL] | 97 | 95 | 606 | 561 | 42 | 35 | 141 | 132 | 125 | 64 | 78 | 102 | 494 | 41 | 151 | 48% and 34% | 61% | 270 (≈ 658 µM) | 360 (≈ 877 µM) | 28 | HDL cholesterol (Gallus gallus [39]): 94 mg 100ml-1; HMGR activity (Gallus gallus [40]): 546; LDL cholesterol (Gallus gallus [41]): 29 mg 100ml-1; Inhibition (Rattus norvegicus [29]): 64%; inhibition at 500 µg/mL (Rattus norvegicus [34]; Rattus norvegicus, Hepatocyte): 60%
